Entries after “also recorded” stand apart in the source; their conditions may differ.
How the values were obtained:
[1] = test system: sstr2-transfected HCT116 cells; experiment: Cellular internalization assay; assay type: cell-based
[2] = Biodistribution in mice bearing subcutaneous sstr2-transfected HCT116 tumours; assay type: in vivo; settings: mouse, n = 4; for tissue uptake at 1 h: 1 h p.i.; for tissue uptake at 4 h: 4 h p.i.; for tissue uptake at 24 h: 24 h p.i.
In short: (§1)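 Mice with subcutaneous sstr2-transfected HCT116 tumours received the 64Cu-labelled test conjugate. Activity was measured in blood, liver, kidney, muscle, bone, adrenal, pancreas and tumour at 1, 4 and 24 h p.i. A blocking group received co-administered Y3-TATE, assessed at 4 h p.i. Tumour-to-blood, -muscle, -kidney and -liver ratios were calculated. n = 4 per group; P-values were reported for group comparisons.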

[3] = test system: sstr2-transfected HCT116 tumours; experiment: as above; assay type: in vivo
In short: as §1

[4] = PET/CT imaging at 2 h p.i. in mice bearing sstr2-transfected HCT116 xenografts; assay type: in vivo; settings: mouse, tumour, tumour standard uptake value (SUV), n = 2
In short: (§2)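 PET/CT imaging was done at 2 h p.i. with the 64Cu-labelled test conjugate. Mice bore subcutaneously implanted sstr2-transfected HCT116 xenografts. The blocked mouse was co-administered Y3-TATE (10 mg/kg). Tumour standard uptake value (SUV) was read from the images.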

[5] = test system: sstr2-transfected HCT116 tumours; experiment: as above; assay type: in vivo; settings: with the exception of kidneys
In short: as §2

With C[C@@H](O)[C@H](NC(=O)[C@@H]1CSSC[C@H](NC(=O)[C@@H](Cc2ccccc2)NC(=O)Cn2cc(CN3CCCN4CCN(CCCN(CP(=O)(O)O)CC4)CC3)nn2)C(=O)N[C@@H](Cc2ccc(O)cc2)C(=O)N[C@H](Cc2c[nH]c3ccccc23)C(=O)N[C@@H](CCCCN)C(=O)N[C@@H]([C@@H](C)O)C(=O)N1)C(=O)O (64Cu complex, metal not drawn) [Compound 6] the internalized ([1]; after 4 h, sstr2-transfected HCT116 cells) was 38 %ID/mg protein, the “surface bound, and thus internalized 6, blocked by excess Y3-TATE” value ([1]; cells pre-incubated with excess Y3-TATE, P < 0.0001, n = 3) was “More than 95%” and the “internalization, in words” value ([1]; sstr2-transfected HCT116 cells) was “internalized rapidly and specifically; also recorded: quickly bound to the cell surface, and was steadily internalized”. For the same molecule, the tissue uptake at 1 h ([2]; adrenal, Adrenal uptake) was 1.14 ± 0.46 %ID/g, the tissue uptake at 4 h ([2]; adrenal, Adrenal uptake, blocked with co-administration of Y3-TATE) was 0.37 ± 0.05 %ID/g and the tissue uptake at 4 h ([2]; adrenal, Adrenal uptake) was 1.24 ± 0.4 %ID/g. The tissue uptake at 1 h ([2]; blood, Blood uptake) was 0.34 ± 0.13 %ID/g, the tissue uptake at 4 h ([2]; blood, Blood uptake, blocked with co-administration of Y3-TATE) was 0.22 ± 0.04 %ID/g and the tissue uptake at 4 h ([2]; blood, Blood uptake) was 0.2 ± 0.03 %ID/g. The tissue uptake at 24 h ([2]; blood, Blood uptake) was 0.15 ± 0.06 %ID/g, the tissue uptake at 1 h ([2]; bone, Bone uptake) was 0.46 ± 0.16 %ID/g and the tissue uptake at 4 h ([2]; bone, Bone uptake, blocked with co-administration of Y3-TATE) was 0.2 ± 0.04 %ID/g. It also gave a tissue uptake at 4 h ([2]; bone, Bone uptake) of 0.5 ± 0.24 %ID/g, a tissue uptake at 24 h ([2]; bone, Bone uptake) of 0.35 ± 0.1 %ID/g and a tissue uptake at 1 h ([2]; kidney, Kidney uptake) of 15.9 ± 3.03 %ID/g. It also gave a tissue uptake at 4 h ([2]; kidney, Kidney uptake, blocked with co-administration of Y3-TATE) of 16.1 ± 5.03 %ID/g, a tissue uptake at 4 h ([2]; kidney, Kidney uptake) of 21 ± 2.84 %ID/g and a tissue uptake at 24 h ([2]; kidney, Kidney uptake) of 14.7 ± 2.53 %ID/g. For the same molecule, the tissue uptake at 1 h ([2]; liver, Liver uptake) was 1.13 ± 0.16 %ID/g, the tissue uptake at 4 h ([2]; liver, Liver uptake, blocked with co-administration of Y3-TATE) was 1.32 ± 0.3 %ID/g and the tissue uptake at 4 h ([2]; liver, Liver uptake) was 1.3 ± 0.1 %ID/g. The tissue uptake at 24 h ([2]; liver, Liver uptake) was 1.05 ± 0.1 %ID/g, the tissue uptake at 1 h ([2]; muscle, Muscle uptake) was 0.22 ± 0.15 %ID/g and the tissue uptake at 4 h ([2]; muscle, Muscle uptake, blocked with co-administration of Y3-TATE) was 0.09 ± 0.03 %ID/g. It also gave a tissue uptake at 4 h ([2]; muscle, Muscle uptake) of 0.07 ± 0.02 %ID/g, a tissue uptake at 24 h ([2]; muscle, Muscle uptake) of 0.06 %ID/g and a tissue uptake at 1 h ([2]; pancreas, Pancreas uptake) of 6.71 ± 0.22 %ID/g. It also gave a tissue uptake at 4 h ([2]; pancreas, Pancreas uptake, blocked with co-administration of Y3-TATE) of 0.3 ± 0.07 %ID/g, a tissue uptake at 4 h ([2]; pancreas, Pancreas uptake) of 4.41 ± 0.95 %ID/g and a tissue uptake at 24 h ([2]; pancreas, Pancreas uptake) of 1.84 ± 0.64 %ID/g. For the same molecule, the tissue uptake at 1 h ([2]; tumour, Tumour uptake) was 4.73 ± 1.17 %ID/g, the tissue uptake at 4 h ([2]; tumour, Tumour uptake, blocked with co-administration of Y3-TATE) was 0.69 ± 0.22 %ID/g and the tissue uptake at 4 h ([2]; tumour, Tumour uptake) was 7.54 ± 1.43 %ID/g. The tissue uptake at 24 h ([2]; tumour, Tumour uptake) was 4.39 ± 1.71 %ID/g, the “kidney uptake, in words” value ([3]; 1, 4, and 24 h p.i.) was “consistently high uptake” and the “uptake in sstr2-expressing organs (adrenal, pancreas, tumour), in words” value ([3]; 1, 4, and 24 h p.i.) was “high tracer uptake”. The “blocking of tumour uptake by co-administered Y3-TATE” value ([3]; 4 h p.i., P < 0.0001, n = 4) was 91%, the “blocking of adrenal uptake by co-administered Y3-TATE” value ([3]; 4 h p.i., P = 0.0051, n = 4) was 70% and the “in vivo stability of the copper complex, in words” value ([3]; inferred from relatively low liver activity) was “reasonable in vivo stability”. For the same molecule, the “time of maximum tumour uptake” value ([3]; p.i., n = 4) was 4 h, the SUV at 2 h [4] was 2.25 ± 0.49 SUV and the “tumour uptake and contrast by PET/CT, in words” value [5] was “excellent tumour uptake and contrast”.
